Source: ChEMBL document CHEMBL4251567 (Eur J Med Chem, 2018)
Each block holds one compound with its values, some of them ahead of it.

How the values were obtained:
[1] = target: Histone deacetylase 2 (Homo sapiens) (UniProt Q92769); test: Inhibition of HDAC2 in human HeLa-S3 cell lysates assessed as remaining activity at […] preincubated for 15 mins followed by HDAC-Glo substrate addition measured after 30 to 40 mins by […] relative to control
[2] = target: T1, Histone deacetylase (Homo sapiens) (UniProt Q13547+O15379+Q9UBN7+Q92769+Q9UQL6+Q8WUI4+Q9BY41+Q96DB2+P56524+Q9UKV0+Q969S8); test: Inhibition of HDAC in human HeLa-S3 cell lysates assessed as residual activity at 1.2 x 10^-5 M preincubated for 15 mins followed by HDAC-Glo substrate addition measured after 35 mins by […] relative to control; format: protein assay
[3] = target: Histone deacetylase 3 (Homo sapiens) (UniProt O15379); test: Inhibition of HDAC3 in human HeLa-S3 cell lysates assessed as remaining activity at 4 x 10^-6 M preincubated for 15 mins followed by HDAC-Glo substrate addition measured after 30 to 40 mins by fluorimetric method relative to control
In short: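 Antibody-capture (ELISA-type) assay: HDAC antibody coated in carbonate/bicarbonate buffer pH 9.4, wells blocked with 5% milk in TBST. HeLa-S3 lysate added at 1 mg/mL for HDAC3, 1 h at 4 °C, then washed. Inhibitor in DMSO preincubated 15 min at RT in HDAC-Glo buffer. HDAC-Glo reagent added, luminescence read after 30-40 min. Concentrations are final. Background = no-antibody well; activity given as % of DMSO control.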

[4] = target: T1, Histone deacetylase (Homo sapiens); test: Inhibition of HDAC in human HeLa-S3 cell lysates assessed as residual activity at 3 x 10^-6 M preincubated for 15 mins followed by HDAC-Glo substrate addition measured after 35 mins by […] relative to control; format: protein assay
[5] = target: Histone deacetylase 2 (Homo sapiens) (UniProt Q92769); test: Inhibition of HDAC2 in human HeLa-S3 cell lysates assessed as remaining activity at 1 x 10^-6 M preincubated for 15 mins followed by HDAC-Glo substrate addition measured after 30 to 40 mins by […] relative to control
In short: (§1)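 Same antibody-capture format as the other class I isoforms. HeLa-S3 lysate added at 100 μg/mL for HDAC1 and HDAC2, 1 h at 4 °C, then washed. Inhibitor in DMSO preincubated 15 min at RT; HDAC-Glo reagent added and luminescence read after 30-40 min. Concentrations are final. Signal corrected against a well without antibody; activity expressed as % of DMSO control.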

[6] = target: Histone deacetylase 2 (Homo sapiens) (UniProt Q92769); test: Inhibition of HDAC2 in human HeLa-S3 cell lysates assessed as remaining activity at 1.25 uM preincubated for 15 mins followed by HDAC-Glo substrate addition measured after 30 to 40 mins by […] relative to control; in short: as §1
[7] = target: Histone deacetylase 1 (Homo sapiens) (UniProt Q13547); test: Inhibition of HDAC1 in human HeLa-S3 cell lysates assessed as remaining activity at 1.25 uM preincubated for 15 mins followed by HDAC-Glo substrate addition measured after 30 to 40 mins by […] relative to control
In short: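 HDAC1 was captured from HeLa-S3 lysate (100 μg/mL) onto wells precoated with anti-HDAC1 antibody (10 μg/mL, carbonate buffer pH 9.4) and milk-blocked, 1 h at 4 °C, then washed. Inhibitor in DMSO was added in HDAC-Glo buffer for 15 min at room temperature. HDAC-Glo reagent was added and luminescence read after 30-40 min. Concentrations are final. No-antibody background subtracted; % of DMSO control.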

[8] = target: T2, Protein deacetylase HDAC6 (Homo sapiens) (UniProt Q9UBN7); test: Inhibition of HDAC6 in human U937 cells assessed as increase in acetyl-alpha-tubulin levels after 18 hrs by Western blot method; format: cell-based
T2 sequence (whole entry): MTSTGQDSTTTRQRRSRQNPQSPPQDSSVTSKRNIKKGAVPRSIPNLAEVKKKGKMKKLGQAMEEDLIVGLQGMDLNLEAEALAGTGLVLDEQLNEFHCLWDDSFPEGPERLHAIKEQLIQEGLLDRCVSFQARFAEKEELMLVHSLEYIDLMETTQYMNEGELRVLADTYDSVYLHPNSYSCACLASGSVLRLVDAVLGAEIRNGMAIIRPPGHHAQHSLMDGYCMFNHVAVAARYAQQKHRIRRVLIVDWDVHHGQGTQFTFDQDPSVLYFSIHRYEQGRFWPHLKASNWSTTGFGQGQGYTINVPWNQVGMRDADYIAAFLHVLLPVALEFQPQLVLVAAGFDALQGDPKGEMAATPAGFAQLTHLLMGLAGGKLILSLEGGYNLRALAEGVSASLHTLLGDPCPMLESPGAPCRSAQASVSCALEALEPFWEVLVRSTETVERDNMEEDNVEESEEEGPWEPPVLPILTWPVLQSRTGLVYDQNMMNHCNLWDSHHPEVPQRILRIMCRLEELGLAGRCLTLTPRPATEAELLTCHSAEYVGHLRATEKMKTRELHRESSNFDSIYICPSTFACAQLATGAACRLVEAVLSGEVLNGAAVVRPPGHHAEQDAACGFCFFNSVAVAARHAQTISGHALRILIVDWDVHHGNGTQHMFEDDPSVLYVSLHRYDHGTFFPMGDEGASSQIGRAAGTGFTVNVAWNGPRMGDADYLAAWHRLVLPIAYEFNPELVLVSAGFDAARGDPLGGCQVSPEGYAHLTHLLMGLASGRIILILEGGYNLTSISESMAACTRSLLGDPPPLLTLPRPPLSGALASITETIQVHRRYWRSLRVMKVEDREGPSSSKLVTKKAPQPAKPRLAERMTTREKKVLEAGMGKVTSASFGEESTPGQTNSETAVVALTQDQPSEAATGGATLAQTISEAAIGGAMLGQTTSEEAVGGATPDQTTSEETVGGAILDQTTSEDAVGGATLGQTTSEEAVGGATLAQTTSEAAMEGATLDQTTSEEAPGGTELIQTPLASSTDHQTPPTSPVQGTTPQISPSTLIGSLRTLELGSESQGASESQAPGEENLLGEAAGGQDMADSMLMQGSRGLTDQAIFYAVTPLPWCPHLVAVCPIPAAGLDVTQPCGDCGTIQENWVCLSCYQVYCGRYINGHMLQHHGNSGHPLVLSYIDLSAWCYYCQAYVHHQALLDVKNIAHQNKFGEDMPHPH
In short: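 U937 cells (10^6/well in RPMI-1640 with 10% FCS) treated 18 h at 37 °C, 5% CO2 with inhibitor or DMSO (1% final). Lysates separated on 16% SDS-PAGE and blotted to PVDF. Probed with anti-acetyl-α-tubulin(Lys40) and anti-acetyl-H3(Lys9), GAPDH as load control; ECL detection. Blots representative of three trials.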

[9] = target: Histone deacetylase 2 (Homo sapiens) (UniProt Q92769); test: Inhibition of HDAC2 in human HeLa-S3 cell lysates assessed as remaining activity at 5 uM preincubated for 15 mins followed by HDAC-Glo substrate addition measured after 30 to 40 mins by […] relative to control; in short: as §1

Sequence of Histone deacetylase 2 (Homo sapiens) (Q92769 whole entry, canonical isoform): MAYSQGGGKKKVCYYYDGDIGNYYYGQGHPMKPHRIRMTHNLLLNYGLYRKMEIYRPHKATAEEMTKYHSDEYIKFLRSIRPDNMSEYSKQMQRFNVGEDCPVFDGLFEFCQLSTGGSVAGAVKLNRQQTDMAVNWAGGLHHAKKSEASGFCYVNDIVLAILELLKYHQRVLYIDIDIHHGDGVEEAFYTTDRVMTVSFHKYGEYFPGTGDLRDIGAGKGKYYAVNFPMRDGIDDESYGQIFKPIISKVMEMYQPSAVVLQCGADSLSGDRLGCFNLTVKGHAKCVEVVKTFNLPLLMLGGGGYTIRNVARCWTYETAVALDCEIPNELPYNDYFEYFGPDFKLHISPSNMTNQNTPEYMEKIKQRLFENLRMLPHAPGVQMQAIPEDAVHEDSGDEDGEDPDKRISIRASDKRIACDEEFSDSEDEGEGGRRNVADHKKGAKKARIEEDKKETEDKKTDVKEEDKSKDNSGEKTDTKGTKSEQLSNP
Sequence of Histone deacetylase 3 (Homo sapiens) (O15379 whole entry): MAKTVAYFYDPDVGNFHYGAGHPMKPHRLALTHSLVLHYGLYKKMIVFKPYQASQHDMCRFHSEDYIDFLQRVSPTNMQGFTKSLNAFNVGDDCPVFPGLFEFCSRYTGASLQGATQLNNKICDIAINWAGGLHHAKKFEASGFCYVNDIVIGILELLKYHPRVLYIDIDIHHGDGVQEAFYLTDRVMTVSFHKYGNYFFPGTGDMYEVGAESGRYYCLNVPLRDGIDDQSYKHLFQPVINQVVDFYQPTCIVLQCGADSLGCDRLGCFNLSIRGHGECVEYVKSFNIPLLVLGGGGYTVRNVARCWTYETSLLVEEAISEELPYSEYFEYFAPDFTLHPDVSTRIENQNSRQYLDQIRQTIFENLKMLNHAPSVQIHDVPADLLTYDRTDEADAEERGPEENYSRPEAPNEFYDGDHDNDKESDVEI
Sequence of Histone deacetylase 1 (Homo sapiens) (Q13547 whole entry): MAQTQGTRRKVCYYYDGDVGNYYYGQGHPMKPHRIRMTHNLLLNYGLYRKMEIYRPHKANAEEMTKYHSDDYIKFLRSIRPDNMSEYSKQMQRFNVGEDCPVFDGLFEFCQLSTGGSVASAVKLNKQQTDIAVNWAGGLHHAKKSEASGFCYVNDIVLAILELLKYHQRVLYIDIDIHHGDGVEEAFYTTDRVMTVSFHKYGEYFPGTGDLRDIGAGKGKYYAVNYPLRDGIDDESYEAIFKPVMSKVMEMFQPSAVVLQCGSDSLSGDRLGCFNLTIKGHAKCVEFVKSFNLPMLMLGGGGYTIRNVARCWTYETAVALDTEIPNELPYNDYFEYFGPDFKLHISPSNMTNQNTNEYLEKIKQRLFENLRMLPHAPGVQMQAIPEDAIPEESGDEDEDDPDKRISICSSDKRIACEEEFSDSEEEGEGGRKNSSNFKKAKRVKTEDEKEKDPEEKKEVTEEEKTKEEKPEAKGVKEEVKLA

Activity [1]: 87%
Activity [2]: 53%
Activity [3]: 64%
Activity [4]: 92%
Activity [5]: 86%
SMILES: CCC(CCCC(=O)Nc1ccccc1)CCC(=O)NO (centres undefined)

Activity [6]: 101%
Activity [7]: 97%
SMILES: CCCCCCC(CCCC(=O)Nc1ccccc1)CCC(=O)NO (centres undefined)

inhibition [8]: Dose-dependent effect
Activity [9]: 92%
SMILES: O=C(CCC(CCCC(=O)Nc1ccccc1)Cc1ccccc1)NO (racemic)
